Results as given in ChEMBL document CHEMBL1149395, “Beta-substituted cyclohexanecarboxamide: a nonpeptidic framework for the design of potent inhibitors of cathepsin K” (J Med Chem, 2006).

Experiments:
[1] = target: T1, Cathepsin K (Homo sapiens, UniProt P43235); assay: Inhibitory activity against human Cathepsin K
T1 sequence (P43235 whole entry): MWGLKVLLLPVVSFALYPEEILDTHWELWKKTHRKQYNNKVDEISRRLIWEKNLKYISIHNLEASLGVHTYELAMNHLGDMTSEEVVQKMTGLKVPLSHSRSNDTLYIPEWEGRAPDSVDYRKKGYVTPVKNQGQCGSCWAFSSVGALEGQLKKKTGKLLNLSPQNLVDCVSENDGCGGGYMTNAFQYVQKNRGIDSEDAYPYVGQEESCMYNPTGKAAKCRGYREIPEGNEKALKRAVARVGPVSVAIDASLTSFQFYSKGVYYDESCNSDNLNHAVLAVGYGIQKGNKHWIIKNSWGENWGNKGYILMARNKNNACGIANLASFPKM

[2] = target: Cathepsin K (Homo sapiens, UniProt P43235); assay: Inhibitory activity against humanized rabbit Cathepsin K
[3] = target: Cathepsin (L and K) (Homo sapiens) (UniProt P43235+P07711); assay: Selectivity for Cathepsin L over Cathepsin K; format: protein assay
[4] = target: Cathepsin (B and K) (Homo sapiens) (UniProt P43235+P07858); assay: Selectivity for Cathepsin B over Cathepsin K; format: protein assay
[5] = target: Cathepsin (S and K) (Homo sapiens) (UniProt P25774+P43235); assay: Selectivity for Cathepsin S over Cathepsin K; format: protein assay
[6] = Half life in rat at 1 mL/kg, iv; settings: Sprague-Dawley, in vivo
[7] = Plasma clearance in rat at 1 mL/kg, iv; settings: Sprague-Dawley
[8] = target: T2, Cathepsin K (Oryctolagus cuniculus, UniProt P43236); assay: Inhibitory activity against rabbit Cathepsin K
T2 sequence (P43236 whole entry): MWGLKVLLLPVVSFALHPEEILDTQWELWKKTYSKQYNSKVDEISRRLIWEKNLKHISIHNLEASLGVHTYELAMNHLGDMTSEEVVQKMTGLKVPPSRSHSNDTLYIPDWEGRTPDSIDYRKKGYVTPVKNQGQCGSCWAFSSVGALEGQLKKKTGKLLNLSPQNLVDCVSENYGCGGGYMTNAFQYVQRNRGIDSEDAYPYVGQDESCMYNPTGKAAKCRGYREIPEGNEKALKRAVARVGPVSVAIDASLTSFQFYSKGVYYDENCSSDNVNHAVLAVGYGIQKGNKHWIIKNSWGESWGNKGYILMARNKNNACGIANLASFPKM

[9] = Plasma clearance in dog at 5 mL/kg, po; format: ADME, organism-based, Canis lupus familiaris
In short: (§1)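 Single compounds given orally as suspensions in 1% methocel to animals fasted overnight, dosed in the morning. Oral dosing volumes were 10 mL/kg for rats, 5 mL/kg for dogs and 1 mL/kg for monkeys. Intravenous comparison dosing went via the jugular vein in PEG-200/H₂O (3:2) at 1 mL/kg. Plasma was sampled at regular intervals, precipitated with 1.5 volumes of acetonitrile, centrifuged and analysed by LC-MS.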

[10] = Half life in squirrel monkey at 1 mL/kg, po; format: ADME, organism-based, Saimiri sciureus; settings: in vivo; in short: as §1
[11] = species on record: Oryctolagus cuniculus; assay: Effect on degradation of collagen in bovine bone by rabbit osteoclast; format: functional
[12] = Plasma clearance in squirrel monkey at 1 mL/kg, po; format: ADME, organism-based, Saimiri sciureus; in short: as §1
[13] = Half life in dog at 5 mL/kg, po; format: ADME, organism-based, Canis lupus familiaris; settings: in vivo; in short: as §1
[14] = Half life in rat at 10 mL/kg, po; format: ADME, organism-based; settings: Sprague-Dawley, in vivo; in short: as §1
[15] = Plasma clearance in rat at 10 mL/kg, po; format: ADME, organism-based; settings: Sprague-Dawley; in short: as §1
[16] = Oral bioavailability in squirrel monkey at 1 mL/kg, po; format: ADME, organism-based, Saimiri sciureus; settings: in vivo; in short: as §1
[17] = Oral bioavailability in rats at 10 mL/kg, po; format: ADME, organism-based; settings: Sprague-Dawley, rat, in vivo; in short: as §1
[18] = Oral bioavailability in dogs at 5 mL/kg, po; format: ADME, organism-based, Canis lupus familiaris; settings: dog, in vivo; in short: as §1

| SMILES | IC50 [2] | Selectivity ratio [3] | Selectivity ratio [4] | Selectivity ratio [5] | other results |
| --- | --- | --- | --- | --- | --- |
| N#CCNC(=O)[C@@H]1CCCC[C@H]1SCc1ccccc1 (racemic) |  |  |  |  | IC50 [1]: 52 nM |
| Cc1ccc(SC[C@@H]2CCCC[C@H]2C(=O)NCC#N)cc1 (racemic) | 100 nM | 110 | 380 | 180 |  |
| N#CCNC(=O)[C@@H]1CCCC[C@H]1CSc1ccccc1 (racemic) | 172 nM | 150 | 31 | 28 | IC50 [1]: 140 nM |
| CSc1ccc(S(=O)(=O)C[C@@H]2CCCC[C@H]2C(=O)NCC#N)cc1 (mixture of isomers) | 5 nM | 740 | 2000 | 1800 | half-life [6]: 0.0833 h; clearance [7]: 38 mL/min/kg |
| CSc1ccc(SC[C@@H]2CCCC[C@H]2C(=O)NCC#N)cc1 (racemic) | 4.2 nM | 2200 | > 24000 | 3200 |  |
| N#CCNC(=O)[C@@H]1CCCC[C@H]1CSc1cc(Cl)ccc1Cl (racemic) | 150 nM |  |  |  |  |
| N#CCNC(=O)[C@@H]1CCCC[C@H]1CSc1nc2ccccc2s1 (racemic) | 200 nM |  |  |  |  |
| CSc1ccc(-c2ccccc2C2CCC(F)CC2C(=O)NCC#N)cc1 (racemic; form 1) [listing 1 of 2 here] |  | 1600 | > 2400 | 1500 |  |
| N#CCNC(=O)[C@@H]1CCCC[C@H]1CSc1nnc(-c2ccncc2)o1 (relative stereo) | 950 nM |  |  |  |  |
| CSc1ccc(-c2ccccc2C2CCC(F)CC2C(=O)NCC#N)cc1 (racemic; form 2) [listing 1 of 2 here] |  | 2000 | > 2700 | 180 |  |
| N#CCNC(=O)[C@@H]1CCCC[C@H]1CSc1cc(Cl)cc(Cl)c1 (racemic) | 280 nM |  |  |  |  |
| N#CCNC(=O)[C@@H]1CCCC[C@H]1CSc1cccc(O)c1 | 330 nM |  |  |  |  |
| N#CCNC(=O)[C@@H]1CCCC[C@H]1c1ccccc1-c1ccc(F)cc1 (racemic) |  |  |  |  | half-life [6]: 0.75 h; clearance [7]: 50 mL/min/kg |
| CSc1ccc(-c2ccccc2C2CCC(F)CC2C(=O)NCC#N)cc1 (racemic; form 2) [listing 2 of 2 here] | 3.7 nM |  |  |  | IC50 [8]: 12 nM |
| CSc1ccc(-c2ccccc2[C@@H]2CCC(F)(F)C[C@H]2C(=O)NCC#N)cc1 | 0.28 nM | 780 | > 36000 | 940 | IC50 [8]: 0.32 nM; CL/F [9]: 3.6 mL/min/kg; half-life [10]: 8.8 h; IC50 [11]: 16 nM; CL/F [12]: 17 mL/min/kg; half-life [13]: 15 h; half-life [14]: 3.5 h; CL/F [15]: 8.7 mL/min/kg; bioavailability [16]: 78%; bioavailability [17]: 39%; bioavailability [18]: 55% |
| N#CCNC(=O)C1=CCCCC1 |  |  |  |  | IC50 [1]: 3400 nM |
| N#CCNC(=O)[C@@H]1CCCC[C@H]1CSc1ccc(I)cc1 (relative stereo) | 17 nM | 52 | > 5800 | > 5800 |  |
| CSc1ccc(-c2ccccc2C2CCC(Cl)(Cl)CC2C(=O)NCC#N)cc1 (racemic) | 0.58 nM | 450 | > 17000 | 52 | IC50 [8]: 0.59 nM; half-life [14]: 3.1 h; CL/F [15]: 51 mL/min/kg; bioavailability [17]: 75% |
| N#CCNC(=O)[C@@H]1CCCC[C@H]1CSc1ccc(Cl)cc1 (racemic) | 30 nM | 120 | > 3400 | 330 |  |
| N#CCNC(=O)[C@@H]1CCCC[C@H]1CSc1ccc(N)cc1 (mixture of isomers) | 100 nM | 350 | > 990 | 120 |  |
| CSc1ccc(-c2ccccc2[C@H]2CCC(F)(F)C[C@@H]2C(=O)NCC#N)cc1 | 7.1 nM |  |  |  | IC50 [8]: 9.2 nM |
| N#CCNC(=O)[C@@H]1CCCC[C@H]1CSc1ccc(Br)cc1 (racemic) | 33 nM | 71 | > 3100 | > 3100 |  |

| SMILES | IC50 [2] | Selectivity ratio [3] | Selectivity ratio [4] | Selectivity ratio [5] | other results |
| --- | --- | --- | --- | --- | --- |
| N#CCNC(=O)[C@@H]1CCCC[C@H]1CSc1cc(Cl)c(Cl)cc1Cl (racemic) | 460 nM |  |  |  |  |
| N#CCNC(=O)C1CC(F)(F)CCC1c1ccccc1-c1ccc(F)cc1 (racemic) | 36 nM |  |  |  | IC50 [8]: 9.2 nM; half-life [14]: 4.5 h; CL/F [15]: 37 mL/min/kg; bioavailability [17]: 26% |
| N#CCNC(=O)[C@@H]1CCCC[C@H]1CSc1ccc(F)cc1 (mixture of isomers) | 30 nM | 120 | 145 | 35 |  |
| CSc1ccc(-c2ccccc2C2CCC(F)CC2C(=O)NCC#N)cc1 (racemic; form 1) [listing 2 of 2 here] | 4.2 nM |  |  |  | IC50 [8]: 3.7 nM; half-life [10]: 0.8 h; CL/F [12]: 21 mL/min/kg; half-life [14]: 1.5 h; CL/F [15]: 25 mL/min/kg; bioavailability [16]: 28%; bioavailability [17]: 88% |
| N#CCNC(=O)[C@@H]1CCCC[C@H]1CSc1cccc(F)c1 (racemic) | 350 nM |  |  |  |  |
| N#CCNC(=O)[C@@H]1CCCC[C@H]1CS(=O)(=O)c1ccc(OC(F)(F)F)cc1 (racemic) |  |  |  |  | half-life [6]: 0.333 h; clearance [7]: 42 mL/min/kg |
| N#CCNC(=O)[C@@H]1CCCC[C@H]1CSc1ccc(O)cc1 (racemic) | 21 nM | 1700 | 880 | 110 |  |
| N#CCNC(=O)[C@@H]1CCCC[C@H]1CSc1cccc(N)c1 (racemic) | 700 nM |  |  |  |  |
| N#CCNC(=O)[C@@H]1CCCC[C@H]1CSc1ncccn1 (racemic) | 990 nM |  |  |  |  |
| COc1ccc(SC[C@@H]2CCCC[C@H]2C(=O)NCC#N)cc1 (racemic) | 28 nM | 810 | > 3500 | 960 |  |
| N#CCNC(=O)[C@@H]1CCCC[C@@H]1SCc1ccccc1 (racemic) |  |  |  |  | IC50 [1]: 280 nM |
| COc1cccc(SC[C@@H]2CCCC[C@H]2C(=O)NCC#N)c1 (racemic) | 370 nM |  |  |  |  |
| N#CCNC(=O)[C@@H]1CCCC[C@H]1CSc1cccc(Br)c1 (mixture of isomers) | 150 nM |  |  |  |  |
| N#CCNC(=O)[C@@H]1CCCC[C@H]1CSc1nccs1 (racemic) | 490 nM |  |  |  |  |
| N#CCNC(=O)[C@@H]1CCCC[C@H]1CSc1ccc(Cl)cc1Cl (mixture of isomers) | 110 nM |  |  |  |  |
| CSc1ccc(-c2ccccc2[C@@H]2CCCC[C@H]2C(=O)NCC#N)cc1 (racemic) | 2.6 nM | 2800 | > 3800 | > 3800 | half-life [6]: 0.733 h; clearance [7]: 35 mL/min/kg |
| N#CCNC(=O)[C@@H]1CCCC[C@H]1CSc1nc2ccccc2o1 (racemic) | 480 nM |  |  |  |  |
| N#CCNC(=O)C1(NC(=O)c2ccccc2)CCCCC1 |  |  |  |  | IC50 [1]: 78 nM |
| N#CCNC(=O)[C@@H]1CCCC[C@H]1CSc1cccc(Cl)c1 (mixture of isomers) | 200 nM |  |  |  |  |
| N#CCNC(=O)[C@@H]1CCCC[C@H]1CSc1ncc[nH]1 (relative stereo) | 410 nM |  |  |  |  |
| CSc1ccc(-c2ccccc2C2CCC(F)(F)CC2C(=O)NCC#N)cc1 (racemic) | 0.46 nM | 880 | > 120000 | 1100 | IC50 [8]: 0.5 nM; half-life [14]: 3.5 h; CL/F [15]: 15 mL/min/kg; bioavailability [17]: 53% |
